According to article PMC3993921 (Inorganic Chemistry, 2014):
Entries after “also recorded” stand apart in the source; their conditions may differ. Values belong to the compound of their own block, whether it stands above or below them.

Tests used:
stability in solution = type: physicochemical; settings: in solution (dichloromethane for 4)
IGROV ovarian cell line = settings: cited from earlier work
[1] = test system: human cervical epitheloid carcinoma (HeLa) cells; assay: Growth inhibition of HeLa cells; type: cell-based; settings: read-out: HeLa IC50, MTT after 7 d, triplicate
In short: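 Seeded at 1 × 10^4 cells/well, 1 h, then test compound 0–100 μM for 7 d. Freshly prepared MTT (5 mg/mL) added for 4 h, absorbance read at 570 nm (reference 630 nm). Triplicate, averaged; IC50 = 50% growth inhibition.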

[2] = test system: unstimulated normal cells (resting lymphocytes, PBMC); assay: Growth inhibition of normal cells: resting lymphocytes; type: cell-based; settings: read-out: lymph (resting) IC50; resting human lymphocytes (PBMC), MTT, 3 d
In short: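 Human lymphocytes (PBMCs) from preservative-free heparinised peripheral blood, left unstimulated (no PHA-P), run like the HeLa MTT assay: 1 × 10^4 cells/well, test compound 0–100 μM, but exposure 3 d. Freshly prepared MTT (5 mg/mL) added for 4 h; absorbance at 570 nm (reference 630 nm). Triplicate; IC50 as 50% growth inhibition.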

RPMI-8226 = assay: DTP 60-cell-line panel: RPMI-8226; type: cell-based; settings: leukemia RPMI-8226, Tables 3, 4
KM12 = assay: DTP 60-cell-line panel: KM12; type: cell-based; settings: colon KM12; Table 3
UACC-62 = assay: DTP 60-cell-line panel: UACC-62; type: cell-based; settings: melanoma UACC-62
OVCAR-3 = assay: DTP 60-cell-line panel: OVCAR-3; type: cell-based; settings: ovarian OVCAR-3, Table 3
A549/ATCC = assay: DTP 60-cell-line panel: A549/ATCC; type: cell-based; settings: nonsmall cell lung A549/ATCC, Tables 3, 4
COLO 205 = assay: DTP 60-cell-line panel: COLO 205; type: cell-based; settings: colon COLO205
[3] = in vivo hollow fiber studies
leukemia SR cell line = assay: DTP 60-cell-line panel: SR; type: cell-based
[4] = test system: panel of 60 cancer cell lines; assay: DTP; type: cell-based; settings: for TGI range / TGI Δ: 60 cell lines (log scale)
RXF393 = assay: DTP 60-cell-line panel: RXF393; type: cell-based; settings: renal RXF393, Table 3

Compound: CCN(CC)C(=S)[S][Au][PH](CC)(CC)CC [[(Et3P)Au(S2CNEt2)]]
ID50 (IGROV ovarian cell line): 0.012 µg/mL

Compound: N.N.[Cl][Pt][Cl] [cis-platin, reference compound]
IC50 [1]: 0.45 ± 0.09 µM

Compound: S=C([S][Au-][P+](CCCCCC[P+]([Au-][S]C(=S)n1cccn1)(c1ccccc1)c1ccccc1)(c1ccccc1)c1ccccc1)n1cccn1 [Compound 10, Dinuclear Bis(pyrazol-1-yldithiocarbamato)-bis-(diphenylphosphino)hexane Gold(I)]
GI50 (RPMI-8226): 0.19 µM
TGI (RPMI-8226): 0.53 µM
CC50 (RPMI-8226; read-out: LC50): > 100 µM
GI50 (KM12): 0.43 µM
TGI (KM12): 1.73 µM
IC50 [2]: 18.9 ± 5.66 µM
TGI (UACC-62; Table 3): >100 µM
GI50 (UACC-62; Tables 3, 4): 0.38 µM
CC50 (UACC-62; read-out: LC50, Tables 3, 4): > 100 µM
GI50 (OVCAR-3): 0.7 µM
TGI (OVCAR-3): 14.20 µM
CC50 (OVCAR-3; read-out: LC50): > 100 µM
GI50 (A549/ATCC): 0.38 µM
TGI (A549/ATCC): >100 µM
CC50 (A549/ATCC; read-out: LC50): > 100 µM
TGI (COLO 205; Table 3): >100 µM
GI50 (COLO 205; Tables 3, 4): 0.31 µM
CC50 (COLO 205; read-out: LC50, Tables 3, 4): > 100 µM
IC50 [1]: 0.51 ± 0.08 µM
activity in vivo [3]: not so great
GI50 (leukemia SR cell line; Tables 3, 4): 0.19 µM
TGI (leukemia SR cell line; Tables 3, 4): 2.41 µM
CC50 (leukemia SR cell line; read-out: LC50, Tables 3, 4): > 100 µM
TGI range [4]: 2.28
TGI Δ [4]: 1.92
CC50 (RXF393; read-out: LC50): > 100 µM
GI50 (RXF393): 0.45 µM

Compound: Cc1cc(C)n(C(=S)[S][Au-][P+](c2ccccc2)(c2ccccc2)c2ccccc2)n1 [Compound 2, 3,5-dimethylpyrazolyl-1-dithiocarbamato-triphenylphosphinogold(I)]
IC50 [2]: 9.53 ± 3.18 µM
IC50 [1]: 2.63 ± 0.1 µM

Compound: S=C([S][Au][PH](c1ccccc1)(c1ccccc1)c1ccccc1)n1ncc2ccccc21 [Compound 3, Indazolyl-1-dithiocarbamato-triphenylphosphinogold(I)]
IC50 [2]: 14 ± 10.5 µM
IC50 [1]: 2.56 ± 0.17 µM

Compound: S=C([S][Au][PH](c1ccccc1)(c1ccccc1)c1ccccc1)n1cccn1 [Compound 1, Pyrazolyl-1-dithiocarbamato-triphenylphosphinogold(I)]
IC50 [2]: 9.05 ± 3.5 µM
IC50 [1]: 2.56 ± 0.12 µM

Second part, led by results:

stability in solution (stability in solution): readily transforming to the Au18 cluster
Compound: S=C([S][Au][PH](CC[PH]([Au][S]C(=S)n1cccn1)(c1ccccc1)c1ccccc1)(c1ccccc1)c1ccccc1)n1cccn1 [Compound 4, Bis-(pyrazolyl-1-dithiocarbamato)-bis-(diphenylphosphino)ethane Dinuclear Gold(I)]

IC50 [1]: 3.07 ± 0.48 µM
Compound: S=C([S][Au][PH](CCC[PH]([Au][S]C(=S)n1cccn1)(c1ccccc1)c1ccccc1)(c1ccccc1)c1ccccc1)n1cccn1 [Compound 7, Bis(pyrazol-1-yldithiocarbamato)-bis-(diphenylphosphino)propane Dinuclear Gold(I)]
IC50 [2]: 7.05 ± 2.02 µM

IC50 [1]: 3.38 ± 0.3 µM
Compound: S=C([S][Au-][P+](CCC[P+]([Au-][S]C(=S)n1ncc2ccccc21)(c1ccccc1)c1ccccc1)(c1ccccc1)c1ccccc1)n1ncc2ccccc21 [Compound 9, Bis(indazol-1-yldithiocarbamato)-bis-(diphenylphosphino)propane Dinuclear Gold(I)]
IC50 [2]: 18.5 ± 3.88 µM

IC50 [1]: 0.14 ± 0.01 µM
Compound: Cc1cc(C)n(C(=S)[S][Au][PH](CCCCCC[PH]([Au][S]C(=S)n2nc(C)cc2C)(c2ccccc2)c2ccccc2)(c2ccccc2)c2ccccc2)n1 [Compound 11, Dinuclear Bis(3,5-dimethylpyrazol-1-yldithiocarbamato)-bis-(diphenylphosphino)hexane Gold(I)]
IC50 [2]: 18.2 ± 15.9 µM
activity in vivo [3]: could not be delivered to the targets; also recorded: not so great
TGI range [4]: 2.38
TGI Δ [4]: 1.87
GI50 MG-MID ([4]; median over 60 cell lines (log scale)): –6.25

IC50 [1]: 4.04 ± 0.49 µM
Compound: S=C([S][Au-][P+](CCCCCC[P+]([Au-][S]C(=S)n1ncc2ccccc21)(c1ccccc1)c1ccccc1)(c1ccccc1)c1ccccc1)n1ncc2ccccc21 [Compound 12, Dinuclear Bis(indazol-1-yldithiocarbamato)-bis-(diphenylphosphino)hexane Gold(I)]
IC50 [2]: 37.7 ± 12.6 µM

IC50 [1]: 6.96 ± 0.51 µM
Compound: Cc1cc(C)n(C(=S)[S][Au-][P+](CCC[P+]([Au-][S]C(=S)n2nc(C)cc2C)(c2ccccc2)c2ccccc2)(c2ccccc2)c2ccccc2)n1 [Compound 8, Bis(3,5-dimethylpyrazol-1-yldithiocarbamato)-bis-(diphenylphosphino)propane Dinuclear Gold(I)]
IC50 [2]: 6.13 ± 2.92 µM
